Experimental data collected from several papers.
Cell line: Vero
Observed: cell growth or viability

SMILES | technique | time | endpoint | result
Nc1nc(N)c(CNCCc2ccc(Cl)cc2Cl)c(C2CC2)n1 | SRB | – | IC50 | 31 µM
[C-]#[N+]C(C)(C)C[C@@H]1C[C@H](C)[C@H]2CC[C@H](C)[C@@]3([N+]#[C-])CCC(=C)[C@@H]1[C@H]23 | – | – | IC50 | 99.7 µM
CCCCCCCCn1cc(CN2CCC3(CC2)OCCO3)c2ccc(OC)cc21 | – | – | IC50 | 46 µM
COc1ccccc1CCNCc1c(N)nc(N)nc1C1CC1 | SRB | – | IC50 | > 100 µM
CO[C@H]1/C=C/O[C@@]2(C)Oc3c(C)c(O)c4c(O)c(c(/C=N/N5CCN(C)CC5)c(O)c4c3C2=O)NC(=O)/C(C)=C\C=C\[C@H](C)[C@H](O)[C@@H](C)[C@@H](O)[C@@H](C)[C@H](OC(C)=O)[C@@H]1C | – | – | IC50 | 113 µM
C[C@H]1O[C@H](O[C@H]2CC[C@H](n3ccc(NC(=O)c4ccc(NC(=O)[C@@](C)(N)CO)cc4)nc3=O)O[C@@H]2C)[C@H](O)[C@@H](O)[C@@H]1N(C)C | – | – | IC50 | > 100 µM
O=[N+]([O-])c1ccc(-c2nn(-c3ccccc3)c3sc(NC(c4ccccc4O)P(=O)(Oc4ccccc4)Oc4ccccc4)nc23)cc1 (stereo not drawn) | SRB | – | IC50 | > 100 µM
CSc1c2c3c(n1C)C(=O)C(=O)C(Cl)=C3NCC2 | MTT | 72 h | IC50 | > 17.7 µM
N#CCCOc1ccc(Oc2ccccc2)cc1 | – | 72 h | CC50 | > 20 µM
CN(CC[C@H](N)CC(=O)N[C@H]1C=C[C@H](n2ccc(N)nc2=O)O[C@@H]1C(=O)O)C(=N)N | – | – | IC50 | 13.9 µM
Nc1nc(N)c(CNCCc2ccc(Cl)c(Cl)c2)c(C2CC2)n1 | SRB | – | IC50 | 21 µM
FC(F)(F)Oc1ccc(Oc2ccc(CNCCNC3C4CC5CC(C4)CC3C5)cc2)cc1 (stereo not drawn) | – | 18 h | IC50 | 3.9 µg/mL
Nc1nc(N)c(CNCCc2ccccc2Cl)c(C2CC2)n1 | SRB | – | IC50 | 67 µM
Cn1cc2c3c1C(=O)C(N)=C(Cl)C3=NCC2 | MTT | 72 h | IC50 | > 21.3 µM
CN(C)c1ccc(C(Nc2nc3c(-c4ccc([N+](=O)[O-])cc4)nn(-c4ccccc4)c3s2)P(=O)(Oc2ccccc2)Oc2ccccc2)cc1 (stereo not drawn) | SRB | – | IC50 | > 100 µM
Nc1nc(N)c(CNCCc2cccc(F)c2)c(C2CC2)n1 | SRB | – | IC50 | > 100 µM
N#CCCCOc1ccc(Oc2ccccc2)cc1 | – | 72 h | CC50 | > 20 µM
NNC(=O)c1ccncc1 | – | 18 h | IC50 | 18000 µg/mL
